# Hits are enriched below; roughly 3.8% of the tested compounds scored in any of these assays.
# MrgX1 antag: blocks BAM8-22 activation of human MrgX1 receptor. 310,000 tested, 1.3% active. B-score at 10 µM. MRGX1-HEK293 calcium flux, Fluo-4, BAM8-22 antagonism; active compounds read low;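 active = calcium-response B-score plate-corrected more than 3 library SD below zero, starting fluorescence within 5 deviations, no agonist response on first addition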;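 note: peak minus trough fluorescence over baseline after final BAM8-22 challenge near maximal dose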
# Target sequence (Q96LB2 whole entry, looked up): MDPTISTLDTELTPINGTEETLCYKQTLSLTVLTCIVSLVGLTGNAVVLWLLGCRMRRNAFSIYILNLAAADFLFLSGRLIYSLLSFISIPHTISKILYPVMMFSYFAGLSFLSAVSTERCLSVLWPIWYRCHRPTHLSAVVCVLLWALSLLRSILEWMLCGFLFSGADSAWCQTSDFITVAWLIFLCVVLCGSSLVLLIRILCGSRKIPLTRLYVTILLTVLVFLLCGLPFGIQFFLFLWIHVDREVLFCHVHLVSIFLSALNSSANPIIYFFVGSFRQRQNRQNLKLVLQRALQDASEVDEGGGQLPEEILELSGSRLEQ
# RGS4 pot: potentiators or activators of RGS4. HEK293 M3R/inducible RGS4, carbachol calcium flux Fluo4; active compounds read low. B-score at 10 µM. 310,000 tested, 0.92% active. AID 463111;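 active = B-score of the integrated calcium signal more than 4 SD below the library mean, with starting fluorescence not abnormally high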;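 note: negative B-score means reduced calcium response which marks RGS4 activation or potentiation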
#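 System: HEK293 FlpIn-TREx cells, stable M3R, doxycycline-inducible RGS4. Timing: overnight RGS4 induction, 30 min dye load 37 °C, 20 min compound RT. Also added: carbachol, ECmax concentration. Measured by: Fluo4 fluorescence kinetic imaging of calcium. Evaluation: integrated calcium ratio converted to B score.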
# MrgX1 PAM: allosterically activates human MrgX1 receptor signaling; Q96LB2; MrgX1-HEK293, Fluo-4 calcium flux, FDSS; active compounds read high; B-score at 10 µM; 310,000 tested, 0.63% active; AID 588675;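 active = plate-corrected calcium response at least 3 library SD above typical, normal starting fluorescence, not activating the receptor alone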;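 note: compound read alongside a low EC10 to EC30 dose of BAM8-22 agonist; peak minus trough fluorescence over baseline measured at the second addition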
# Lipid droplet: hepatic lipid droplet formation modulation; inhibition, % at 6.5 µM; AID 1656; 240,000 tested, 0.4% active; AML12 mouse hepatocytes, oleate lipid droplets, BODIPY imaging;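 active = lipid droplet intensity inhibited by at least 50%, with more than 500 cells counted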
#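 material = mouse AML12 hepatocyte cell line, fixed after treatment | also added = 100 µM oleic acid challenge | doses = compound at 6.5 µM only | schedule = overnight exposure | technique = Image-based BODIPY and DAPI two-channel analysis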
# RGS4 inh: inhibitors of human RGS4; P49798; B-score at 10 µM; HEK293 M3R/RGS4 inducible, Fluo-4 calcium flux; active compounds read high; triggered by carbachol at its EC20; AID 463165; 310,000 tested, 0.45% active;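 active = B-score, a plate-corrected calcium signal, over three deviations above library mean, with baseline fluorescence within five deviations of library mean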;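 note: RGS4 expression induced by doxycycline in cells with stable M3 receptor; B-score is computed from the integrated fluorescence ratio over baseline after carbachol; higher B-score means a larger calcium signal and so more RGS4 inhibition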
# MrgX1 ag: activates human MrgX1 receptor signaling; MrgX1-HEK293 cells, Fluo-4 calcium fluorescence, agonist mode; active compounds read high; 310,000 tested, 0.44% active; B-score at 10 µM;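 active = calcium response B-score plate-corrected fluorescence ratio at least 3 library SD, with starting fluorescence B-score inside 5 SD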
#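 Material – MrgX1-expressing HEK293 cells · Input – 15,000 cells seeded per well · Dosing – compound as first of three additions · Times – overnight seeding, then 1 h dark dye loading · Measured by – kinetic Fluo-4 NW fluorescence of intracellular calcium · Read-out – B-scored fluorescence response ratio · Benchmarks – positive and negative control wells on each plate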
# * = called active by the depositor; i = inactive; . = no result given.
SMILES,MrgX1 antag,RGS4 pot,MrgX1 PAM,Lipid droplet,RGS4 inh,MrgX1 ag
COC(=O)c1ccc(NC(=O)c2cccc(Cl)c2)o1,i,i,i,.,i,i
N#CCCn1cc(C(=O)N2CCCCC2)c(-c2ccc([N+](=O)[O-])cc2)n1,i,i,i,4,i,i
CCCCN1C(=O)C2(NNc3ccccc3O2)c2ccccc21 (configuration not stated),-6.1*,i,i,0,i,i
Cc1ccc([N+](=O)[O-])c(NC(=O)COC(=O)C2CC3CCCC(C2)C3=O)c1C (configuration not stated),i,i,i,5,i,i
CC(C)(C)c1ccc(C(=O)C2CCCN(C(=O)c3ccccn3)C2)cc1 (configuration not stated),.,i,.,-6,i,.
O=C(NCc1ccccn1)Nc1cc(Cl)cc(Cl)c1,i,i,i,4,i,i
CC1(C)CC(=O)C(C2=NC3(CCCCC3)Cc3ccccc32)=C(O)C1,i,i,i,-9,i,i
CCn1c(SCC(=O)OC(C)C)nnc1-c1ccccc1OC,i,i,i,-16,i,i
CN1CCN(C(=O)CCCN2C(=O)/C(=C/c3ccccc3)SC2=S)CC1,i,i,i,-8,i,i
COc1ccc(-c2noc(CCC(=O)N3CCN(c4cc(C)ccc4C)CC3)n2)cc1,i,-7*,i,-15,i,i
CCC(=O)Nc1cccc(C2=NOC3(C2)C[C@@H](C(N)=O)N(C(=O)c2ccccc2C(=O)c2ccccc2)C3)c1 (some centres not stated),-8*,i,i,19,i,i
OCc1ccccc1SSc1ccccc1CO,i,i,i,.,i,41*
COc1ccc(CCNC(=O)/C=C/c2ccco2)cc1,i,i,i,.,i,i
O=C(NC1CCCCC1)c1sc(=S)n2c1[nH]c(=O)c1ccccc12,i,i,i,.,i,47*
NCC(O)(c1ccc(Cl)cc1)c1ccc(Cl)cc1,i,i,i,2,i,37*
CC(=O)Nc1cc(C(=O)N2CCc3ccccc3C2)ccc1Sc1ccc(Cl)cc1,i,-8*,i,6,i,i
CCO[C@H]1OC(C(=O)N2CCN(Cc3ccccc3)CC2)=C[C@@H](c2coc3ccccc3c2=O)[C@@H]1CCCO,i,i,i,-11,i,i
O=C(Nc1ncccc1Cl)C(Sc1ccccc1)c1ccccc1 (configuration not stated),i,i,i,.,i,i
CCOC(=O)c1ccc(N2CCN(c3ccccc3F)CC2)c(NC(=O)Nc2cccc(OC)c2)c1,i,i,i,57*,i,i
Cc1cc(NC(=O)C(C)SCC(=O)N(C)CC(=O)Nc2ccc(Br)cc2C)no1 (configuration not stated),i,i,i,-12,i,i
O=C1NC(c2ccco2)Nc2sc3c(c21)CCN(Cc1ccccc1)C3 (configuration not stated),i,.,i,.,.,30*
CCc1ccc(C(=O)/C=C/Nc2ccc(S(=O)(=O)Nc3onc(C)c3C)cc2)cc1,i,i,i,1,i,i
CCOc1ccc(C2C(C#N)=C(N)N3C(=C2C#N)Sc2ccccc23)cc1 (configuration not stated),-4.8*,i,i,.,i,i
O=C1NN(c2ccc(Br)cc2)C(=O)/C1=C\c1ccc(O)cc1O,i,i,i,-3,i,i
CN(C)S(=O)(=O)Oc1cccc(C(=O)Nc2ccccc2Cl)c1,i,i,i,.,i,i
Cc1ccc(CN2CC(C(=O)Nc3cc(C)ccn3)CC2=O)cc1 (configuration not stated),i,i,i,.,i,i
CCOC(=O)c1ccc(NC(=O)N2CCN(c3ccccn3)CC2)cc1,i,-7.1*,i,-7,i,i
CC(C)c1ccccc1NC(=O)CNCCOc1ccccc1F,i,-7.2*,i,.,i,i

# Compound activity deposited in PubChem BioAssay by several laboratories.
